SENP1 FRET inh: SENP1 (human) catalytic domain inhibition; Q9P0U3; recombinant SENP1 catalytic domain, CyPet-SUMO1-YPet FRET cleavage; inhibition, % at 10 µM; actives 0.21% (n = 360,000); AID 624204;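 active means inhibition at least 30% at 10 µM, raw YFP signal under a set limit, fluorescence ratio 0.5 to 1.5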;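 further: 0% = enzyme with DMSO and 100% = no enzyme wells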
Target sequence (Q9P0U3 419-644 limits assumed): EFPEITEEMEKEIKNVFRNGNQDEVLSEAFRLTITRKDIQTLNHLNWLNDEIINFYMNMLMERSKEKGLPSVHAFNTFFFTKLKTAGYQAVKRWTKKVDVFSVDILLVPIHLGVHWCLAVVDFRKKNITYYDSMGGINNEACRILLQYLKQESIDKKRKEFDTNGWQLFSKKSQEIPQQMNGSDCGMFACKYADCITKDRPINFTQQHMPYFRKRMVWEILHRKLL
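Assay system: hSENP1 catalytic domain, recombinant. Amount: SENP1 enzyme, 20 pM final. Schedule: 50 min reaction, RT, dark. Technique: FRET, CFP and YFP emission. Control set: no-enzyme wells low, DMSO-plus-enzyme wells high control.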
CendR NRP1 mod: alters CendR peptide binding to human NRP-1. actives 0.85% (n = 360,000). FAM-RPARPAR peptide binding to NRP-1, fluorescence polarization. O14786. inhibition, % at 25 µM;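 active means inhibition or corrected inhibition above about 18%, plus a signal ratio from 0.5 to 1.5, limit read from the data, passing the limit was not always enough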
DAGLB inh: diacylglycerol lipase beta (human) inhibition | inhibition, % at 5.17 µM | Q8NCG7 | AID 504411 | actives 0.059% (n = 340,000) | HEK293T DAGLB membrane lysate, EnzChek fluorogenic substrate; in the data active means inhibition above about 34%;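 further: 0% = enzyme with vehicle and 100% = wells lacking enzyme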
Myeloid diff 2: promotes myeloid progenitor differentiation. ER-HoxA9 myeloid progenitors, lysozyme-GFP differentiation, flow cytometry. calls only at 10 µM. actives 1% (n = 360,000). AID 624256;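 active means normalized GFP-positive differentiation at or above the plate's own cutoff, the solvent-only control mean plus 3 SD; inconclusive means no clear call, values can overlap the other calls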;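 further: cells exposed to compound for four days before flow analysis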
MT1-MMP act inh: inhibitors of human MT1-MMP activation. HT1080 RFP-PRO-GFP cells, GFP/RFP ratio fluorescence, overnight; percent of plate control window, DMSO zero. GFP/RFP ratio change, % at 20 µM. actives 0.061% (n = 360,000). AID 651647;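 active means GFP/RFP ratio change of at least 30% with cell ATP level not reduced by more than half and red fluorescence within 50% of control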
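Read-out: GFP/RFP fluorescence ratio; Test system: RFP-PRO-GFP reporter HT1080 cells; Compound dosing: single-point 20 µM compound, 1% DMSO; Times: overnight compound exposure at 37 °C.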
MIN6 prolif: induces beta-cell replication in MIN6 cells; proliferation, % at 10 µM; MIN6 cells proliferation, ATPlite luminescence, 48 h; cells starved in 0.2% serum; 100% = growth in 10% serum; actives 0.29% (n = 330,000); AID 2380;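 active means compounds whose signal lies at least 3.5 SD above the mean of all wells on their plate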;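 further: 0% = DMSO-treated cells in low-serum medium and 100% = 10% serum control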
* = called active by the depositor; i = inactive; ? = inconclusive; . = no result given; + = active, no number. An excerpt weighted towards active compounds, which were near 2.4% of everything screened.

SMILES	SENP1 FRET inh	CendR NRP1 mod	DAGLB inh	Myeloid diff 2	MT1-MMP act inh	MIN6 prolif
Cc1cc(C)cc(N2C(=O)CC(n3nc(C)cc3C)C2=O)c1 (stereo unspecified)	-4.1	4.0	3.1	i	2.4	-2.6
Cc1ccccc1-n1c(SCC(=O)c2c(N)n(C)c(=O)n(C)c2=O)nc2sc3c(c2c1=O)CCCC3	2.5	4.5	-2.4	+	-1.8	-4.7
COc1ccc(S(=O)(=O)N2CCOC23CCN(C(=O)c2ccccc2Br)CC3)cc1	-0.2	-0.2	0.7	i	-26.1	-2.6
Cc1ccc(NC2CCCN(C(=O)c3ccc4nccnc4c3)C2)cc1C (stereo unspecified)	1.2	43.3*	0.8	i	-1.2	-1.0
O=S1(=O)N=C(N(CCO)/N=C/c2ccc(Cl)cc2)c2ccccc21	1.7	-3.4	-0.8	i	-6.1	-1.2
CCNc1ccc(Br)cc(C(=O)/C=C/c2c(Cl)cccc2Cl)c1=O	-5.5	-232.8	19.2	+	-29.9	-6.5
NC(=O)NC(=O)C(Nc1ccc(N2CCCCC2)cc1)c1ccccc1 (stereo unspecified)	15.1	-10.1	3.4	i	5.3	-1.9
O=C(Nc1ccccc1N1CCOCC1)[C@@H]1O[C@H](CO)[C@H](O)[C@H](O)[C@H]1O	-0.1	32.3*	.	i	0.5	.
CN(C(=O)c1ccc(NC(=O)Cc2ccc(NC(=O)C3CCN(C(=O)CCc4ccccc4)CC3)cc2)cc1)C1CCCC1	1.2	-7.9	-0.9	+	1.5	.
CC(=O)c1sc(N2CCOCC2)nc1-c1ccccc1	0.2	30.5*	1.4	i	-0.3	3.8
CCOC(=O)c1cnc(-c2ccccc2)nc1Oc1ccccc1	3.3	-17.2	-10.7	i	-5.2	5.0
CCC(=O)N1CCCc2cc(S(=O)(=O)N3CCN(c4ncccn4)CC3)ccc21	2.0	-11.0	1.5	i	1.9	0.9
COc1cccc(C(C)(O)c2nc(-c3ccc(F)cc3OC)cs2)c1 (stereo unspecified)	1.2	6.2	.	i	-2.4	.
CC1CN(c2nc3ccccc3nc2SCC(=O)Nc2cccc(C(F)(F)F)c2)CC(C)O1 (stereo unspecified)	-3.9	-4.6	-13.2	+	-5.1	-7.8
COc1cc(/C=C2\SC(=S)N(NC(=O)c3ccccc3O)C2=O)ccc1O	58.9*	-237.7	6.3	i	-3.0	-5.8
OCC[C@H]1C[C@H](O)[C@@H](O)[C@]2(CCCO2)O1	2.7	37.8*	-1.5	i	-1.3	1.1
CCOC(=O)c1c(NC(=O)c2c(-c3ccccc3)noc2C)sc(C)c1-c1ccccc1	-7.4	-10.6	-18.5	+	-9.3	-4.2
CC(C)n1nnnc1C1c2ccccc2C(=O)N1CCc1c[nH]c2ccccc12 (stereo unspecified)	0.0	9.7	.	i	3.6	.
Cc1ccc(S(=O)(=O)/N=C2\C=C(NS(=O)(=O)c3ccccc3)C(=O)c3ccccc32)cc1	4.6	64.7*	15.4	i	13.4	.
COC(C/C=C\[C@H](O)COCc1ccccc1)OC	5.1	25.4*	1.1	i	3.6	1.3
CN(C(=O)c1ccc(NC(=O)Cc2ccc(NC(=O)C3CCCN(C(=O)C4CCCCC4)C3)cc2)cc1)C1CC1 (stereo unspecified)	0.4	4.8	1.0	i	2.4	-1.5
Cc1ccc(SCC(=O)OC(C)C(=O)Nc2ccc(S(N)(=O)=O)cc2)cc1C (stereo unspecified)	6.9	44.5*	-1.8	i	4.5	6.9
COC(=O)c1sc(NC(=O)COc2cccnc2[N+](=O)[O-])c(C(=O)OC)c1C	-13.0	-19.4	1.2	i	0.1	4.6
NC(=O)C1CCN(c2nc(-c3cccc(N)c3)cs2)CC1	4.3	-3.9	-1.1	i	3.3	-1.8

Source: PubChem
